Test results as given in ChEMBL document CHEMBL1143754, “2-Styrylchromones: novel strong scavengers of reactive oxygen and nitrogen species” (Bioorg Med Chem, 2007).
Activity calls are given as the source filed them. No cut-off for these calls is given here.

Experiment: Singlet oxygen scavenging activity by assessed as inhibition of DHR oxidation
Format: functional
In short: (§1)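 Singlet oxygen from thermal breakdown of the endoperoxide NDPO2 (1 mM final), with histidine 10 mM and DHR 50 µM in 100 mM phosphate pH 7.4. Compounds in DMSO. After 30 min at 37 °C, rhodamine 123 fluorescence (ex 485/em 528 nm). % inhibition of DHR oxidation. Penicillamine control. Four experiments in triplicate.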
Compound `O=c1cc(/C=C/c2ccccc2)oc2cc(O)cc(O)c12` has an IC50 of 163 µM. With `O=c1cc(/C=C/c2ccc(O)cc2)oc2cc(O)cc(O)c12` the IC50 was 183 µM. In the case of `CC(C)(S)[C@@H](N)C(=O)O` [PENICILLAMINE], the IC50 is reported as 4.9 µM.

Experiment: Singlet oxygen scavenging activity at 500 uM assessed as inhibition of DHR oxidation
Format: functional
In short: as §1
In the case of `O=c1cc(-c2ccccc2)oc2cc(O)cc(O)c12` [CHRYSIN], the Activity is reported as “inactive”.

Experiment: Peroxynitrite scavenging activity assessed as inhibition of DHR oxidation at 500 uM
Format: functional
In short: (§2)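 Buffer of 90 mM NaCl, 50 mM Na3PO4, 5 mM KCl, pH 7.4, with 100 µM DTPA. Final: DHR 5 µM, ONOO− 600 nM, compounds in DMSO. 37 °C, fluorescence (ex 485/em 528 nm) after 2 min. % inhibition of DHR oxidation. Ebselen control. Four experiments in triplicate.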
With `O=c1cc(/C=C/c2ccccc2)oc2cc(O)ccc12` the Activity was “inactive”. For `O=c1cc(-c2ccccc2)oc2cc(O)ccc12` [7-HYDROXYFLAVONE], the Activity was “inactive”.

Experiment: Peroxynitrite scavenging activity assessed as inhibition of DHR oxidation
Format: functional
In short: as §2
For `O=c1cc(/C=C/c2ccc(O)cc2)oc2cccc(O)c12`, the IC50 was 1.04 µM. For `O=c1cc(-c2ccc(O)cc2)oc2cc(O)cc(O)c12` [APIGENIN], the IC50 was 76.1 µM. For `O=c1cc(-c2ccccc2)oc2cc(O)cc(O)c12` [CHRYSIN], the IC50 was 188 µM. `O=c1cc(/C=C/c2ccccc2)oc2cc(O)cc(O)c12` showed an IC50 of 46.6 µM. `O=c1cc(/C=C/c2ccc(O)cc2)oc2cc(O)cc(O)c12` gave an IC50 of 1.25 µM. Work on `O=c1c2ccccc2[se]n1-c1ccccc1` [EBSELEN] yielded an IC50 of 0.91 µM.

Experiment: Singlet oxygen scavenging activity at 1 mM assessed inhibition of as DHR oxidation
Format: functional
In short: as §1
With `O=c1cc(/C=C/c2ccccc2)oc2cc(O)ccc12` the Activity was “inactive”. `O=c1cc(-c2ccc(O)cc2)oc2cc(O)cc(O)c12` [APIGENIN] gave an inhibition of 30%. For `O=c1cc(-c2ccccc2)oc2cc(O)ccc12` [7-HYDROXYFLAVONE], the Activity was “inactive”.

Experiment: Hypochlorous acid scavenging activity assessed as inhibition of DHR oxidation
Format: functional
In short: (§3)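 HOCl made fresh by bringing 1% NaOCl to pH 6.2 with H2SO4, quantified at 235 nm. Final: DHR 5 µM, HOCl 5 µM in 100 mM phosphate pH 7.4, compounds in ethanol. Run at 37 °C; rhodamine 123 fluorescence (ex 485/em 528 nm) read immediately. % inhibition of DHR oxidation. Lipoic acid control. Four experiments in triplicate.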
Work on `O=C(O)CCCCC1CCSS1` (stereo not drawn) [LIPOIC ACID, ALPHA] yielded an IC50 of 2.4 µM. Compound `O=c1cc(/C=C/c2ccccc2)oc2cc(O)ccc12` has an IC50 of 72.3 µM. For `O=c1cc(-c2ccc(O)cc2)oc2cc(O)cc(O)c12` [APIGENIN], the IC50 was 3.9 µM. `O=c1cc(-c2ccccc2)oc2cc(O)cc(O)c12` [CHRYSIN] gave an IC50 of 3.9 µM. Work on `O=c1cc(/C=C/c2ccccc2)oc2cc(O)cc(O)c12` yielded an IC50 of 5.7 µM. Compound `O=c1cc(/C=C/c2ccc(O)cc2)oc2cc(O)cc(O)c12` has an IC50 of 8.5 µM. Compound `O=c1cc(-c2ccccc2)oc2cc(O)ccc12` [7-HYDROXYFLAVONE] has an IC50 of 146 µM.

Experiment: Nitric oxide scavenging activity assessed as inhibition of DAF2 oxidation
Format: functional
In short: (§4)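 NOC-5 (10 µM final) as NO donor, DAF-2 5 µM in 50 mM KH2PO4 pH 7.4, compounds in DMSO. After 30 min at 37 °C, DAF-2T fluorescence read (ex 485/em 528 nm). Value is % inhibition of DAF-2 oxidation. Rutin control.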
With `C[C@@H]1O[C@@H](OC[C@H]2O[C@@H](Oc3c(-c4ccc(O)c(O)c4)oc4cc(O)cc(O)c4c3=O)[C@H](O)[C@@H](O)[C@@H]2O)[C@H](O)[C@H](O)[C@H]1O` [RUTIN] the IC50 was 3.66 µM. `O=c1cc(/C=C/c2ccccc2)oc2cc(O)cc(O)c12` gave an IC50 of 73.9 µM.

Experiment: Superoxide radical scavenging activity by NBT reduction assay
Format: functional
In short: (§5)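 Superoxide generated by NADH/PMS at room temperature. Final: NADH 166 µM, NBT 43 µM, PMS 2.7 µM in 19 mM phosphate pH 7.4; compounds in DMSO. NBT reduction to diformazan followed at 560 nm for 2 min. % inhibition. Propyl gallate control. Four experiments in triplicate.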
`O=c1cc(/C=C/c2ccc(O)cc2)oc2cc(O)cc(O)c12` gave an IC50 of 77.7 µM. In the case of `CCCOC(=O)c1cc(O)c(O)c(O)c1` [PROPYL GALLATE], the IC50 is reported as 24.6 µM.

Experiment: Peroxynitrite scavenging activity assessed as inhibition of DHR oxidation in presence of NaHCo3 at 500 uM
Format: functional
In short: (§6)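 Parallel peroxynitrite set with 25 mM NaHCO3 added to mimic physiological CO2. Otherwise the same: 100 µM DTPA phosphate/NaCl/KCl buffer pH 7.4, DHR 5 µM, ONOO− 600 nM, compounds in DMSO. 37 °C, 2 min, fluorescence ex 485/em 528 nm. % inhibition of DHR oxidation. Four experiments in triplicate.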
In the case of `O=c1cc(/C=C/c2ccccc2)oc2cc(O)ccc12`, the Activity is reported as “inactive”. In the case of `O=c1cc(-c2ccccc2)oc2cc(O)ccc12` [7-HYDROXYFLAVONE], the Activity is reported as “inactive”.

Experiment: Hypochlorous acid scavenging activity at 25 uM assessed as inhibition of DHR oxidation
Format: functional
In short: as §3
In the case of `O=c1cc(/C=C/c2ccc(O)cc2)oc2cccc(O)c12`, the inhibition is reported as 29%.

Experiment: Nitric oxide scavenging activity assessed as inhibition of DAF2 oxidation at 250 uM
Format: functional
In short: as §4
With `O=c1cc(/C=C/c2ccccc2)oc2cc(O)ccc12` the Activity was “inactive”. For `O=c1cc(-c2ccc(O)cc2)oc2cc(O)cc(O)c12` [APIGENIN], the Activity was “inactive”. For `O=c1cc(-c2ccccc2)oc2cc(O)cc(O)c12` [CHRYSIN], the inhibition was 20%. In the case of `O=c1cc(/C=C/c2ccc(O)cc2)oc2cc(O)cc(O)c12`, the inhibition is reported as 21%. With `O=c1cc(-c2ccccc2)oc2cc(O)ccc12` [7-HYDROXYFLAVONE] the Activity was “inactive”.

Experiment: Peroxynitrite scavenging activity assessed as inhibition of DHR oxidation in presence of NaHCo3
Format: functional
In short: as §6
Work on `O=c1cc(/C=C/c2ccc(O)cc2)oc2cccc(O)c12` yielded an IC50 of 0.98 µM. In the case of `O=c1cc(-c2ccc(O)cc2)oc2cc(O)cc(O)c12` [APIGENIN], the IC50 is reported as 21.2 µM. `O=c1cc(-c2ccccc2)oc2cc(O)cc(O)c12` [CHRYSIN] showed an IC50 of 140 µM. In the case of `O=c1cc(/C=C/c2ccccc2)oc2cc(O)cc(O)c12`, the IC50 is reported as 40.6 µM. With `O=c1cc(/C=C/c2ccc(O)cc2)oc2cc(O)cc(O)c12` the IC50 was 1.21 µM. Compound `O=c1c2ccccc2[se]n1-c1ccccc1` [EBSELEN] has an IC50 of 4.63 µM.

Experiment: Nitric oxide scavenging activity assessed as inhibition of DAF2 oxidation at 50 uM
Format: functional
In short: as §4
For `O=c1cc(/C=C/c2ccc(O)cc2)oc2cccc(O)c12`, the Activity was “inactive”.

Experiment: Hydrogen peroxide scavenging activity at 250 uM by assessed as inhibition of lucigenin oxidation
Format: functional
In short: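 Chemiluminescence assay of H2O2-induced lucigenin oxidation, 37 °C, 50 mM Tris-HCl pH 7.4. Final concentrations: lucigenin 0.8 mM, 1% H2O2. Compounds in DMSO at various concentrations. Signal read right after the plate goes into the reader. Reported as % inhibition of lucigenin oxidation. Ascorbic acid as positive control. Four experiments, each in triplicate.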
Compound `O=c1cc(/C=C/c2ccc(O)cc2)oc2cccc(O)c12` has an inhibition of 40%. For `O=c1cc(/C=C/c2ccccc2)oc2cc(O)ccc12`, the Activity was “inactive”. In the case of `O=c1cc(-c2ccc(O)cc2)oc2cc(O)cc(O)c12` [APIGENIN], the Activity is reported as “inactive”. For `O=c1cc(-c2ccccc2)oc2cc(O)cc(O)c12` [CHRYSIN], the Activity was “inactive”. With `O=c1cc(/C=C/c2ccccc2)oc2cc(O)cc(O)c12` the Activity was “inactive”. `O=c1cc(/C=C/c2ccc(O)cc2)oc2cc(O)cc(O)c12` showed an inhibition of 36%. In the case of `O=c1cc(-c2ccccc2)oc2cc(O)ccc12` [7-HYDROXYFLAVONE], the Activity is reported as “inactive”.

Experiment: Singlet oxygen scavenging activity at 40 uM assessed as inhibition of DHR oxidation
Format: functional
In short: as §1
With `O=c1cc(/C=C/c2ccc(O)cc2)oc2cccc(O)c12` the inhibition was 29%.

Experiment: Superoxide radical scavenging activity at 100 uM by NBT reduction assay
Format: functional
In short: as §5
For `O=c1cc(/C=C/c2ccc(O)cc2)oc2cccc(O)c12`, the Activity was “inactive”. `O=c1cc(-c2ccc(O)cc2)oc2cc(O)cc(O)c12` [APIGENIN] showed an inhibition of 35%.

Experiment: Superoxide radical scavenging activity at 125 uM by NBT reduction assay
Format: functional
In short: as §5
With `O=c1cc(/C=C/c2ccccc2)oc2cc(O)ccc12` the inhibition was 40%. With `O=c1cc(-c2ccccc2)oc2cc(O)cc(O)c12` [CHRYSIN] the Activity was “inactive”. Compound `O=c1cc(/C=C/c2ccccc2)oc2cc(O)cc(O)c12` has an inhibition of 27%. In the case of `O=c1cc(-c2ccccc2)oc2cc(O)ccc12` [7-HYDROXYFLAVONE], the Activity is reported as “inactive”.
